Assay results reported in ChEMBL document CHEMBL3271971, “Antineoplastic and biochemical properties of arylsulfonylhydrazones of 2-formylpyridine N-oxide” (J Med Chem, 1976).

How the values were obtained:
Mus musculus [1] = assay: Effect on RNA synthesis in tumor of CD-1 mouse allografted with mouse S180A cells assessed as [3H]-uridine incorporation at 20 mg/kg, ip pretreated for 1 hr followed by radiotracer-addition measured after 1 hr relative to control; type: functional; conditions: route intraperitoneal
Method in brief: (§1)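 Sarcoma 180 ascites cells implanted 6 days earlier. Mice received a single ip dose of 10–80 mg/kg, then 1 h later an ip tracer: 200 μg thymidine-3H, 200 μg uridine-3H or 125 μg DL-leucine-14C. Tracer was incorporated for 1 h. Specific activity of tumor-cell DNA, RNA or protein is expressed as % of untreated controls. Values are means of 4-16 mice, each analyzed separately.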

Mus musculus [2] = assay: Effect on RNA synthesis in tumor of CD-1 mouse allografted with mouse S180A cells assessed as [3H]-uridine incorporation at 40 mg/kg, ip pretreated for 1 hr followed by radiotracer-addition measured after 1 hr relative to control; type: functional; conditions: route intraperitoneal; method in brief: as §1
Mus musculus [3] = assay: Effect on protein synthesis in tumor of CD-1 mouse allografted with mouse S180A cells assessed as [14C]-leucine incorporation at 40 mg/kg, ip pretreated for 1 hr followed by radiotracer-addition measured after 1 hr relative to control; type: functional; conditions: route intraperitoneal; method in brief: as §1
Mus musculus [4] = assay: Effect on DNA synthesis in tumor of CD-1 mouse allografted with mouse S180A cells assessed as [3H]-thymidine incorporation at 80 mg/kg, ip pretreated for 12 hrs followed by radiotracer-addition measured after 1 hr relative to control; type: functional; conditions: route intraperitoneal
Method in brief: (§2)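 Mice bearing 6-day Sarcoma 180 ascites implants received a single ip dose of 80 mg/kg. At the stated pretreatment time they were given ip tracer: 200 μg thymidine-3H, 200 μg uridine-3H or 125 μg DL-leucine-14C. After 1 h of incorporation, specific radioactivity of DNA, RNA or protein was read as % of control incorporation.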

Mus musculus [5] = assay: Effect on RNA synthesis in tumor of CD-1 mouse allografted with mouse S180A cells assessed as [3H]-uridine incorporation at 80 mg/kg, ip pretreated for 3 hrs followed by radiotracer-addition measured after 1 hr relative to control; type: functional; conditions: route intraperitoneal; method in brief: as §2
Mus musculus [6] = assay: Effect on RNA synthesis in tumor of CD-1 mouse allografted with mouse S180A cells assessed as [3H]-uridine incorporation at 80 mg/kg, ip pretreated for 6 hrs followed by radiotracer-addition measured after 1 hr relative to control; type: functional; conditions: route intraperitoneal; method in brief: as §2
Mus musculus [7] = assay: Effect on RNA synthesis in tumor of CD-1 mouse allografted with mouse S180A cells assessed as [3H]-uridine incorporation at 80 mg/kg, ip pretreated for 12 hrs followed by radiotracer-addition measured after 1 hr relative to control; type: functional; conditions: route intraperitoneal; method in brief: as §2
[8] = Antineoplastic activity against mouse S180A cells allografted in CD-1 mouse assessed as average survival at maximum effective dose administered qd for 6 days (reference value: 12.5 +/- 0.3 days); type: functional
Method in brief: (§3)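 Sarcoma 180 ascites cells were transplanted from a donor mouse bearing a 7-day tumour. Each agent was tested at 10–60 mg/kg/day, once daily for six consecutive days, starting 24 h after transplantation, in groups of 5–10 mice. Pooled untreated controls totalled 40 mice. Mice surviving beyond 50 days were counted as 50-day survivors, and body-weight change over therapy served as the toxicity index.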

[9] = Antineoplastic activity against mouse S180A cells allografted in CD-1 mouse assessed as maximum dose required for increase in mouse survival administered qd for 6 days; type: functional
[10] = Antineoplastic activity against mouse S180A cells allografted in CD-1 mouse assessed as mouse survival at maximum effective dose administered qd for 6 days measured for 50 days relative to control; type: functional; method in brief: as §3
[11] = Antineoplastic activity against mouse S180A cells allografted in CD-1 mouse assessed as average survival at maximum effective dose administered qd for 6 days relative to control; type: functional; method in brief: as §3
Mus musculus [12] = assay: Toxicity in CD-1 mouse allografted with mouse S180A cells assessed as change in body weight at 20 mg/kg administered qd for 6 days (reference value: 23.2%); type: organism-based; set-up: dose 20 mg/kg; conditions: in vivo, 144 h
[13] = Antineoplastic activity against mouse S180A cells allografted in CD-1 mouse assessed as average survival at 20 mg/kg administered qd for 6 days (reference value: 12.9 +/- 1.2 days); type: functional
Method in brief: (§4)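 Ascitic tumours were transplanted from an appropriate donor mouse carrying a 7-day tumour growth. Drug was given at 10–60 mg/kg/day for six consecutive days. Sensitivity was judged by prolongation of survival time relative to untreated tumour-bearing controls. Mice were weighed throughout, and percentage weight change from onset to end of therapy indicated toxicity.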

[14] = Antineoplastic activity against mouse S180A cells allografted in CD-1 mouse assessed as average survival at 60 mg/kg administered qd for 6 days (reference value: 12.9 +/- 1.2 days); type: functional; method in brief: as §4
Mus musculus [15] = assay: Toxicity in CD-1 mouse allografted with 1-formylisoquinoline thiosemicarbazone-resistant mouse S180A cells assessed as change in body weight at 40 mg/kg administered qd for 6 days (reference value: 29.6%); type: organism-based; set-up: dose 40 mg/kg; conditions: in vivo, 144 h
Method in brief: (§5)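 Ascitic tumors were transplanted from a donor mouse bearing a 7-day tumor. Daily doses were given for six consecutive days. Percentage body-weight change from onset to termination of therapy served as the index of drug toxicity.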

Mus musculus [16] = assay: Toxicity in CD-1 mouse allografted with 1-formylisoquinoline thiosemicarbazone-resistant mouse S180A cells assessed as change in body weight at 60 mg/kg administered qd for 6 days (reference value: 29.6%); type: organism-based; set-up: dose 60 mg/kg; conditions: in vivo, 144 h; method in brief: as §5
Mus musculus [17] = assay: Toxicity in BDF1 mouse allografted with mouse L1210 cells assessed as change in body weight at 20 mg/kg administered qd for 6 days (reference value: 13.6%); type: organism-based; set-up: dose 20 mg/kg; conditions: in vivo, 144 h; method in brief: as §5
L1210 = assay: Antineoplastic activity against mouse L1210 cells allografted in BDF1 mouse assessed as average survival at 60 mg/kg administered qd for 6 days (reference value: 8.2 +/- 0.4 days); type: functional; method in brief: as §4
Mus musculus [18] = assay: Toxicity in CD-1 mouse allografted with mouse EAC cells assessed as change in body weight at 20 mg/kg administered qd for 6 days (reference value: 26.8%); type: organism-based, Ehrlich; set-up: dose 20 mg/kg; conditions: in vivo, 144 h; method in brief: as §5
Mus musculus [19] = assay: Toxicity in CD-1 mouse allografted with mouse EAC cells assessed as change in body weight at 60 mg/kg administered qd for 6 days (reference value: 26.8%); type: organism-based, Ehrlich; set-up: dose 60 mg/kg; conditions: in vivo, 144 h; method in brief: as §5
Ehrlich [20] = assay: Antineoplastic activity against mouse EAC cells allografted in CD-1 mouse assessed as average survival at 20 mg/kg administered qd for 6 days (reference value: 14.4 +/- 1.2 days); type: functional; method in brief: as §4
Ehrlich [21] = assay: Antineoplastic activity against mouse EAC cells allografted in CD-1 mouse assessed as average survival at 60 mg/kg administered qd for 6 days (reference value: 14.4 +/- 1.2 days); type: functional; method in brief: as §4
Ehrlich [22] = assay: Antineoplastic activity against mouse EAC cells allografted in CD-1 mouse assessed as mouse survival at 20 mg/kg administered qd for 6 days measured for 50 days relative to control; type: functional; method in brief: as §4
Ehrlich [23] = assay: Antineoplastic activity against mouse EAC cells allografted in CD-1 mouse assessed as mouse survival at 40 mg/kg administered qd for 6 days measured for 50 days relative to control; type: functional; method in brief: as §4
Ehrlich [24] = assay: Antineoplastic activity against mouse EAC cells allografted in CD-1 mouse assessed as mouse survival at 60 mg/kg administered qd for 6 days measured for 50 days relative to control; type: functional; method in brief: as §4
Mus musculus [25] = assay: Toxicity in C3H mouse allografted with mouse Hepa129 cells assessed as change in body weight at 40 mg/kg administered qd for 6 days (reference value: 13.5%); type: organism-based; set-up: dose 40 mg/kg; conditions: in vivo, 144 h; method in brief: as §5

Molecule `Cc1ccc(S(=O)(=O)N/N=C/c2cccc[n+]2[O-])cc1` has an Activity (Mus musculus [1]) of 71%, an Activity (Mus musculus [2]) of 65% and an Activity (Mus musculus [3]) of 93%. It also gave an Activity (Mus musculus [4]) of 57%, an Activity (Mus musculus [5]) of 62% and an Activity (Mus musculus [6]) of 50%. The Activity (Mus musculus [7]) was 102%, the Survival [8] was 38.4 days and the Activity [9] was 60 mg/kg. It also gave a Survival [10] of 0%, a T/C [11] of 307% and an Activity (Mus musculus [12]) of 21.6%. For the same molecule, the Survival [13] was 24.9 days, the Survival [14] was 38.4 days and the Activity (Mus musculus [15]) was 3.4%. For the same molecule, the Activity (Mus musculus [16]) was 0%, the Activity (Mus musculus [17]) was 10.6% and the Survival (L1210) was 11.8 days. For the same molecule, the Activity (Mus musculus [18]) was 2.4%, the Activity (Mus musculus [19]) was -1.8% and the Survival (Ehrlich [20]) was 34.6 days. For the same molecule, the Survival (Ehrlich [21]) was 40.8 days, the survival at 20 mg/kg (Ehrlich [22]) was 10% and the survival at 40 mg/kg (Ehrlich [23]) was 50%. The survival at 60 mg/kg (Ehrlich [24]) was 40% and the Activity (Mus musculus [25]) was 2.3%.
